Assays:
Type in all cases: functional
[1] = system: Rattus norvegicus; assay: Amount of triglycerides in obese Zucker rats after 2 weeks of treatment at a dose of 10 mg/kg/day
How it was run: (§1)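 Female Zucker fatty rats [Crl:(Zuc)-faBR], 10–12 weeks old (400–500 g), dosed once daily by oral gavage in 20% EtOH/80% PEG-200 for up to 14 days. After a 6-h fast, serum was taken pre-dose, at day 7 (orbital venous plexus, O2/CO2 anaesthesia) and at day 14 (cardiac puncture), stored at −80 °C, and assayed on a Hitachi 912 automatic analyzer. Mean ± SEM.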

[2] = system: Rattus norvegicus; assay: Amount of nonesterified fatty acids in obese Zucker rats after 1 week of treatment at a dose of 0 mg/kg/day; how it was run: as §1
[3] = system: Rattus norvegicus; assay: Amount of nonesterified fatty acids in obese Zucker rats after 1 week of treatment at a dose of 100 mg/kg/day; how it was run: as §1
[4] = system: Rattus norvegicus; assay: Percent increase in HDL-cholesterol in obese Zucker rats after 1 week of treatment at a dose of 30 mg/kg/day
How it was run: (§2)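 Female Zucker fatty rats [Crl:(Zuc)-faBR], 10–12 weeks, 400–500 g, acclimated 7 days on chow. Compound or vehicle (20% EtOH/80% PEG-200) given by daily oral gavage for 2 weeks, 0–100 mg/kg/day. After a 6 h fast, blood was taken before dosing, at 1 wk and at 2 wk. Serum lipids, NEFA and insulin (ELISA) were measured; glucose by glucometer. HDL/non-HDL-C came from Superose 6 gel-filtration profiles. Values are % change from pretreatment, mean ± SEM.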

[5] = system: Rattus norvegicus; assay: Amount of HDL-cholesterol in obese Zucker rats after 1 week of treatment at a dose of 100 mg/kg/day
How it was run: (§3)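 Female Zucker fatty rats [Crl:(Zuc)-faBR], 10–12 weeks old (400–500 g), dosed once daily by oral gavage in 20% EtOH/80% PEG-200 (dose volume 0.25% of body weight). Rats were fasted 6 h and bled before dosing and at day 7 (orbital plexus), and at day 14 (cardiac puncture). Serum cholesterol fractions came from Superose 6 gel-filtration lipoprotein profiles (% peak area × serum total cholesterol). Values are mean ± SEM.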

[6] = system: Rattus norvegicus; assay: Amount of glucose in obese Zucker rats after 1 week of treatment at a dose of 3 mg/kg/day
How it was run: (§4)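 Female Zucker fatty rats [Crl:(Zuc)-faBR], 10–12 weeks old (400–500 g), gavaged daily with vehicle (20% EtOH/80% PEG-200, 0.25% of body weight) or compound. After a 6-h fast, blood glucose was read by glucometer from tail-prick blood of unanesthetized rats before dosing and after 1 and 2 weeks. Values are mean ± SEM.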

[7] = system: Rattus norvegicus; assay: Percentage change of non-HDL cholesterol levels in obese female Zucker rats after 2 weeks of pre-treatment at a dose of 100 mg/kg/day
How it was run: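 Female Zucker fatty rats [Crl:(Zuc)-faBR], 10–12 weeks old (400–500 g), acclimated 7 days and fed rodent chow. Dosed once daily by oral gavage in 20% EtOH/80% PEG-200 (v/v), at 0.25% of body weight, for 2 weeks. Blood taken after a 6-h fast: orbital plexus before dosing and at day 7, cardiac puncture at day 14. Serum lipoprotein cholesterol measured by Superose 6 gel filtration with on-line cholesterol detection. Values are % change from pretreatment, mean ± SEM.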

[8] = system: Rattus norvegicus; assay: Amount of non-HDL-cholesterol in obese Zucker rats at pre-treatment at a dose of 30 mg/kg/day
How it was run: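 Female obese Zucker fatty rats [Crl:(Zuc)-faBR], 10–12 weeks old (400–500 g), on chow. Compound in 20% EtOH/80% PEG-200 (v/v) given by daily oral gavage. After a 6-h fast, serum was taken before dosing and at 7 days (orbital plexus), and at 14 days (cardiac puncture). Lipoprotein cholesterol came from Superose 6HR gel-filtration profiles × serum total cholesterol. Mean ± SEM.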

[9] = system: Rattus norvegicus; assay: Amount of triglycerides in obese Zucker rats after 2 weeks of treatment at a dose of 30 mg/kg/day; how it was run: as §1
[10] = system: Rattus norvegicus; assay: Amount of HDL-cholesterol in obese Zucker rats after 2 weeks of treatment at a dose of 100 mg/kg/day; how it was run: as §3
[11] = system: Rattus norvegicus; assay: Amount of glucose in obese Zucker rats after 1 week of treatment at a dose of 0 mg/kg/day; how it was run: as §4
[12] = system: Rattus norvegicus; assay: Amount of triglycerides in obese Zucker rats at pre-treatment at a dose of 30 mg/kg/day; how it was run: as §1
[13] = system: Rattus norvegicus; assay: Percent decrease in nonesterified fatty acids in obese Zucker rats after 1 week of treatment at a dose of 100 mg/kg/day; design: scale not given: the % may be the effect or the level left; how it was run: as §2
[14] = system: Rattus norvegicus; assay: Amount of non-HDL-cholesterol in obese Zucker rats after 1 week of treatment at a dose of 0 mg/kg/day; how it was run: as §3
[15] = system: Rattus norvegicus; assay: Amount of non-HDL-cholesterol in obese Zucker rats after 1 week of treatment at a dose of 30 mg/kg/day; how it was run: as §3
[16] = system: Rattus norvegicus; assay: Amount of HDL-cholesterol in obese Zucker rats after 1 week of treatment at a dose of 3 mg/kg/day; how it was run: as §3
[17] = system: Rattus norvegicus; assay: Amount of nonesterified fatty acids in obese Zucker rats at pre-treatment at a dose of 30 mg/kg/day; how it was run: as §1
[18] = system: Rattus norvegicus; assay: Amount of non-HDL-cholesterol in obese Zucker rats after 1 week of treatment at a dose of 10 mg/kg/day; how it was run: as §3
[19] = system: Rattus norvegicus; assay: Percent increase in HDL-cholesterol in obese Zucker rats after 1 week of treatment at a dose of 100 mg/kg/day; how it was run: as §2
[20] = system: Rattus norvegicus; assay: Amount of triglycerides in obese Zucker rats after 1 week of treatment at a dose of 3 mg/kg/day; how it was run: as §1
[21] = system: Rattus norvegicus; assay: Amount of nonesterified fatty acids in obese Zucker rats after 2 weeks of treatment at a dose of 0 mg/kg/day; how it was run: as §1
[22] = system: Rattus norvegicus; assay: Amount of glucose in obese Zucker rats after 2 weeks of treatment at a dose of 0 mg/kg/day; how it was run: as §4
[23] = system: Rattus norvegicus; assay: Amount of triglycerides in obese Zucker rats after 1 week of treatment at a dose of 30 mg/kg/day; how it was run: as §1
[24] = system: Rattus norvegicus; assay: Amount of non-HDL-cholesterol in obese Zucker rats after 2 weeks of treatment at a dose of 100 mg/kg/day; how it was run: as §3
[25] = system: Rattus norvegicus; assay: Amount of insulin in obese Zucker rats at pre-treatment at a dose of 10 mg/kg/day
How it was run: (§5)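 Female obese Zucker rats [Crl:(Zuc)-faBR], 400–500 g, given daily oral gavage in 20% EtOH/80% PEG-200 for up to 14 days. After a 6-h fast, serum was collected pretreatment and at day 7 (orbital bleed) and day 14 (cardiac puncture) and stored at -80 °C. Insulin was measured by ELISA. Values are mean ± SEM.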

[26] = system: Rattus norvegicus; assay: Amount of insulin in obese Zucker rats at pre-treatment at a dose of 0 mg/kg/day; how it was run: as §5
[27] = system: Rattus norvegicus; assay: Amount of triglycerides in obese Zucker rats after 1 week of treatment at a dose of 10 mg/kg/day; how it was run: as §1
[28] = system: Rattus norvegicus; assay: Amount of nonesterified fatty acids in obese Zucker rats after 2 weeks of treatment at a dose of 3 mg/kg/day; how it was run: as §1
[29] = system: Rattus norvegicus; assay: Amount of glucose in obese Zucker rats at pre-treatment at a dose of 3 mg/kg/day; how it was run: as §4
[30] = system: Rattus norvegicus; assay: Amount of HDL-cholesterol in obese Zucker rats after 2 weeks of treatment at a dose of 30 mg/kg/day; how it was run: as §3
[31] = system: Rattus norvegicus; assay: Amount of triglycerides in obese Zucker rats after 2 weeks of treatment at a dose of 3 mg/kg/day; how it was run: as §1

`CC(C)(CCCCCC(=O)CCCCCC(C)(C)C(=O)O)C(=O)O` showed an Activity [1] of 865 mg/dL, an Activity [2] of 1.3 mg/dL and an Activity [3] of 0.98 mg/dL. For the same compound, the Activity [4] was 156%, the Activity [5] was 100 mg/dL and the Activity [6] was 117 mg/dL. For the same compound, the Change [7] was -99%, the Activity [8] was 27 mg/dL and the Activity [9] was 475 mg/dL. The Activity [10] was 141 mg/dL, the Activity [11] was 123 mg/dL and the Activity [12] was 982 mg/dL. The Activity [13] was -30%, the Activity [14] was 29 mg/dL and the Activity [15] was 14 mg/dL. For the same compound, the Activity [16] was 75 mg/dL, the Activity [17] was 1.3 mg/dL and the Activity [18] was 22 mg/dL. The Activity [19] was 51%, the Activity [20] was 995 mg/dL and the Activity [21] was 1.3 mg/dL. For the same compound, the Activity [22] was 120 mg/dL, the Activity [23] was 213 mg/dL and the Activity [24] was 3 mg/dL. For the same compound, the Activity [25] was 9.9 ng/mL, the Activity [26] was 9.1 ng/mL and the Activity [27] was 553 mg/dL. It also gave an Activity [28] of 1 mg/dL, an Activity [29] of 114 mg/dL and an Activity [30] of 208 mg/dL. The Activity [31] was 833 mg/dL.
Compound `CC(C)(CCCCC(=O)CCCCC(C)(C)C(=O)O)C(=O)O` has an Activity [1] of 814 mg/dL, an Activity [2] of 1.5 mg/dL and an Activity [3] of 0.81 mg/dL. The Activity [4] was 56%, the Activity [5] was 66 mg/dL and the Activity [6] was 99 mg/dL. For the same compound, the Change [7] was -41%, the Activity [8] was 48 mg/dL and the Activity [9] was 962 mg/dL. For the same compound, the Activity [10] was 68 mg/dL, the Activity [11] was 124 mg/dL and the Activity [12] was 1242 mg/dL. For the same compound, the Activity [13] was -33%, the Activity [14] was 43 mg/dL and the Activity [15] was 37 mg/dL. The Activity [16] was 36 mg/dL, the Activity [17] was 1.4 mg/dL and the Activity [18] was 26 mg/dL. For the same compound, the Activity [19] was 74%, the Activity [20] was 775 mg/dL and the Activity [21] was 1.4 mg/dL. For the same compound, the Activity [22] was 118 mg/dL, the Activity [23] was 826 mg/dL and the Activity [24] was 22 mg/dL. The Activity [25] was 10.6 ng/mL, the Activity [26] was 9.8 ng/mL and the Activity [27] was 692 mg/dL. For the same compound, the Activity [28] was 1.5 mg/dL, the Activity [29] was 108 mg/dL and the Activity [30] was 50 mg/dL. It also gave an Activity [31] of 857 mg/dL.
`CC(C)(CO)CCCCC(=O)CCCCC(C)(C)CO` was tested, and the Activity [1] was 730 mg/dL, the Activity [2] was 1.3 mg/dL and the Activity [3] was 0.98 mg/dL. The Activity [4] was 40%, the Activity [5] was 78 mg/dL and the Activity [6] was 106 mg/dL. For the same compound, the Change [7] was -10%, the Activity [8] was 30 mg/dL and the Activity [9] was 985 mg/dL. For the same compound, the Activity [10] was 79 mg/dL, the Activity [11] was 118 mg/dL and the Activity [12] was 998 mg/dL. For the same compound, the Activity [13] was -30%, the Activity [14] was 36 mg/dL and the Activity [15] was 28 mg/dL. For the same compound, the Activity [16] was 43 mg/dL, the Activity [17] was 1.4 mg/dL and the Activity [18] was 21 mg/dL. The Activity [19] was 73%, the Activity [20] was 800 mg/dL and the Activity [21] was 1.6 mg/dL. It also gave an Activity [22] of 116 mg/dL, an Activity [23] of 726 mg/dL and an Activity [24] of 32 mg/dL. For the same compound, the Activity [25] was 8.4 ng/mL, the Activity [26] was 9.1 ng/mL and the Activity [27] was 602 mg/dL. The Activity [28] was 1.6 mg/dL, the Activity [29] was 118 mg/dL and the Activity [30] was 61 mg/dL. It also gave an Activity [31] of 781 mg/dL.

Reference: ChEMBL document CHEMBL1137992, “Long hydrocarbon chain keto diols and diacids that favorably alter lipid disorders in vivo” (J Med Chem, 2004)
